This is a sample that favours compounds with a hit; in the whole collection about 0.79% have one here.
hIAP block: blocks human intestinal alkaline phosphatase. P09923. purified IAP, CDP-Star luminescence, 30 min. inhibition, % at 10 µM. 330,000 compounds, 0.12% hits;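 active = inhibition reaching a set limit with compound at 10 µM in the primary screen, cut at about 35% in these data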;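 also: plate controls were DMSO wells with enzyme for no effect and no-enzyme buffer wells for full effect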
Target sequence (P09923 whole entry, looked up): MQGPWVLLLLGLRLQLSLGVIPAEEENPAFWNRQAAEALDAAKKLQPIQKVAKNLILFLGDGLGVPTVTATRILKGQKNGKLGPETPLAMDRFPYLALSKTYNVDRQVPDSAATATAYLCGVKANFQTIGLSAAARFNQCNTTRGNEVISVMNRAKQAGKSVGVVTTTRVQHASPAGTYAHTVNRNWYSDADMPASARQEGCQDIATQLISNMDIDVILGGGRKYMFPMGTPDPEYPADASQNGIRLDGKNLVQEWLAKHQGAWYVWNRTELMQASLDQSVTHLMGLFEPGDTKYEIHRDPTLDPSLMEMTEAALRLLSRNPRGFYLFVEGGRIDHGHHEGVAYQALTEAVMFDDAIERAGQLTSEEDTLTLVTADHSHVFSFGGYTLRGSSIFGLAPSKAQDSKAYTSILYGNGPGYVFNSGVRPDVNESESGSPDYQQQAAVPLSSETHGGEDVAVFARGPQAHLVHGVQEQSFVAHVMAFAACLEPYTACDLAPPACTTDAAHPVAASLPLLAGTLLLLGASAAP
mIAP block: mouse IAP inhibition | inhibition, % at 10 µM | purified mouse IAP, CDP-Star luminescence, 30 min | 330,000 compounds, 0.2% hits;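 active = inhibition of at least 40% at 10 µM in the primary screen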;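 also: plate controls were DMSO with enzyme for no effect and no enzyme wells for full effect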
bIAP inh: blocks bovine intestinal alkaline phosphatase activity | purified bovine IAP, CDP-star luminescence, 30 min | AID 1019 | inhibition, % at 20 µM | 190,000 tested, under 10 active;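 active = over 50% inhibition of intestinal alkaline phosphatase at 20 µM in the single-dose screen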
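Assay system – bovine IAP enzyme · Quantity – bovine IAP at 1/65,000,000 final dilution · Detection – CDP-star luminescence signal · Times – 30 min reaction at room temperature · Also added – CDP-star substrate at 30 µM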
mIAP activ: increases mouse intestinal alkaline phosphatase activity | muIAP, CDP-Star luminescence, 30 min; stronger effect = higher value; 1 = vehicle-only enzyme signal, 0 = enzyme-free wells | activation factor at 10 µM | 330,000 compounds, 0.24% hits | AID 2805;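 active = activation factor of at least 2 at 20 µM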
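System: Mouse IAP enzyme | Also added: CDP-Star substrate | Dosing: Compounds dispensed in DMSO | Schedule: 30 min enzyme-substrate-compound incubation at room temperature | Technique: Chemiluminescence readout | Control set: DMSO-only wells and no-enzyme negative control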
bIAP activator: increases bovine intestinal alkaline phosphatase activity. purified bovine IAP, CDP-star luminescence, 30 min; stronger effect = higher value; fold of DMSO-control signal, blank-subtracted. activation factor at 20 µM. 200,000 compounds, 0.17% hits. AID 1016;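 active = activation factor of 2 or more at 20 µM, a signal rise over negative controls twice the positive control's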
hIAP activ: human IAP activation. P09923. purified human IAP, CDP-Star luminescence, 30 min; stronger effect = higher value; 1 = vehicle-only enzyme, 0 = enzyme-free background. activation factor at 10 µM. 330,000 compounds, 0.16% hits. AID 2524;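 active = activation factor of the enzyme at least 2-fold when tested at 20 µM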
mIAP inh conf: mouse IAP inhibition confirmation | shares compounds with mIAP block | purified mouse IAP, CDP-Star luminescence, 30 min | inhibition, % at 10 µM | 11,000 compounds, 4.7% hits | AID 434971;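 active = inhibition of at least 40% at 10 µM in either of the two replicates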;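 also: plate controls were DMSO wells with enzyme for no effect and buffer wells lacking enzyme for full effect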
Starred values were filed as active, the others as inactive; i = inactive; · = no result shown.

SMILES | hIAP block | mIAP block | bIAP inh | mIAP activ | bIAP activator | hIAP activ | mIAP inh conf
Nc1nnc(Cc2ccccc2)s1 | -14.0 | -2.2 | 13.8 | 1.02 | 0.9 | 1.14 | ·
Cc1ccc(NC(=O)CSc2nnc(-c3ccco3)c(-c3ccco3)n2)cc1 | 9.5 | 64.2* | 1.7 | 0.358 | 1 | 0.905 | 59.8*
C#CCOCCOCCOCCNc1nc(N2CCN(C(=O)CCCCCCCCCCNC(=O)Cn3cc(CCCCCN)nn3)CC2)nc(N2CCN(C(=O)CCCCCCCCCCNC(=O)[C@H]([C@@H](C)CC)n3cc(CCCCCN)nn3)CC2)n1 | 17.3 | -307.8 | · | 4.08* | · | 0.827 | -267.4
O=C(/C=C/c1cccs1)Nc1sc2c(c1C(=O)O)CCCC2 | 18.8 | 3.8 | · | 0.962 | · | 0.812 | ·
Cc1ccc(C(=O)O/N=C(\N)Cc2cccs2)cc1[N+](=O)[O-] | 4.1 | -1.6 | · | 1.02 | · | 0.959 | ·
C[C@H](CO)N1C[C@H](C)[C@@H](CN(C)S(=O)(=O)c2cccs2)Oc2ccc(NC(=O)Nc3ccccc3)cc2C1=O | -1.3 | -221.1 | · | 3.21* | · | 1.01 | -152.1
O=C(COc1ccccc1)c1cn(CC(=O)N2CCOCC2)c2ccccc12 | -11.3 | 5.4 | -1.6 | 0.946 | 1 | 1.11 | ·
Cc1nc(NC(=O)c2ccccc2)sc1-c1csc(NCc2ccco2)n1 | 26.0 | 44.3* | 9.8 | 0.557 | 0.9 | 0.74 | 56.2*
O=C(NCC(=O)N(c1ccccc1F)C(C(=O)NCC1CCCO1)c1ccccc1)c1ccco1 (stereo not drawn) | -9.0 | -4.4 | 0.2 | 1.04 | 1 | 1.09 | ·
CCC1SC(CC)C(=O)N(CC(=O)NCCc2ccccc2)C1=O (stereo not drawn) | -1.4 | 3.9 | -2.1 | 0.961 | 1 | 1.01 | ·
c1coc(-c2nnc(-c3ccco3)nn2)c1 | -10.4 | 70.7* | · | 0.293 | · | 1.1 | 81.4*
CCOC(=O)C(Cc1c(F)cccc1Cl)c1ccnc2nc(N)nn12 (stereo not drawn) | -5.4 | -1.0 | -7.5 | 1.01 | 1.1 | 1.05 | ·
O=C(NC[C@@H]1CC[C@@H](Cc2ccc(-c3ccccc3)cc2)O1)Nc1ccc(Br)cc1 | · | -324.9 | · | 4.25* | · | · | -309.5
S=c1[nH]nc(-c2ccccc2Cl)n1Cc1ccccc1 | -7.0 | 5.9 | 7.7 | 0.941 | 0.9 | 1.07 | ·
Cc1cc(-c2nc3c4c5c(sc4[nH]c(=O)n3n2)CCC5)c(C)o1 | -11.8 | 48.8* | -3.5 | 0.512 | 1 | 1.12 | 66.1*
Cc1cccc(CN2CCC(C(=O)Nc3cccc(-c4cccc(F)c4)c3)CC2)n1 | 8.2 | -88.2 | · | 1.88 | · | 0.918 | ·
O=C(CCCc1ccccc1)Nc1ccnn1C1CCN(Cc2ccccn2)CC1 | -17.5 | -2.3 | · | 1.02 | · | 1.18 | ·
COc1cc(NC(=S)NCCC(c2ccccc2)c2ccccc2)cc(OC)c1 | 14.5 | -412.8 | 12.1 | 5.13* | 0.9 | 0.855 | -227.5
C#CCOCCOCCOCCNc1nc(N2CCN(C(=O)CCCCCCCCCCNC(=O)[C@H]([C@@H](C)CC)n3cc(CCCCCN)nn3)CC2)nc(N2CCN(C(=O)CCCCCCCCCCNC(=O)[C@H](CCCCN)n3cc(CCCC(=O)O)nn3)CC2)n1 | -7.9 | -141.8 | · | 2.42* | · | 1.08 | -221.9
Oc1cc2c(cc1O)C1c3ccc(O)c(O)c3OCC1(O)C2 (stereo not drawn) | 5.8 | 73.8* | 47.5 | 0.262 | 0.5 | 0.942 | 63.9*
Cc1cc(F)ccc1S(=O)(=O)Nc1ccc(O)c(Sc2ncn[nH]2)c1 | -5.6 | 69.7* | · | 0.303 | · | 1.06 | 65.9*
S=c1[nH]nc(-c2ccc(Cl)cc2)n1/N=C/C=C/c1ccco1 | -15.3 | 55.6* | · | 0.444 | · | 1.15 | 58.5*
N#CC(C#N)=C(N)/C(C#N)=C/c1cc(O)c(O)c(O)c1 | 3.2 | 70.5* | · | 0.295 | · | 0.968 | 65.6*
O=C1CC(=O)N(Cc2ccco2)C(=O)N1 | -5.0 | 48.1* | -26.1 | 0.519 | 1.3 | 1.05 | 52.7*
COC(=O)N/N=C/c1ccc([N+](=O)[O-])o1 | 9.7 | 23.7 | 19.9 | 0.763 | 0.8 | 0.903 | ·
SMILES | hIAP block | mIAP block | bIAP inh | mIAP activ | bIAP activator | hIAP activ | mIAP inh conf
O=C(/C=C/c1ccco1)NC(=S)Nc1ccccc1O | 10.7 | 45.5* | -6.0 | 0.545 | 1.1 | 0.893 | 53.7*
COC(=O)/C(C#N)=C/c1ccc(-c2ccc(S(N)(=O)=O)cc2)o1 | 7.3 | 63.8* | · | 0.362 | · | 0.927 | 78.6*
COc1ccc(NC(=O)NC2(C)CCS(=O)(=O)C2)cc1 (stereo not drawn) | -2.3 | -7.5 | · | 1.07 | · | 1.02 | ·
CCOC(=O)Cn1nc(C)c(NC(=O)CCc2ccccc2)c1C | 14.5 | 7.7 | 5.3 | 0.923 | 0.9 | 0.855 | ·
Cc1cc(-c2n[nH]c(=S)n2/N=C/C=C/c2ccco2)n[nH]1 | -9.4 | 49.3* | · | 0.507 | · | 1.09 | 54.3*
O=C1/C(=C\c2ccco2)SC(=S)N1c1ccccc1 | -5.0 | 64.1* | -1.1 | 0.359 | 1 | 1.05 | 56.6*
CC(C)N(CCCNC(=O)CC1Oc2ccccc2NC1=O)Cc1ccccc1 (stereo not drawn) | 14.6 | -4.5 | -1.1 | 1.04 | 1 | 0.854 | ·
Cn1cnnc1Sc1nc2c(c(=O)n(C)c(=O)n2C)n1C | -3.3 | 7.6 | · | 0.924 | · | 1.03 | ·
COc1ccc(NC(=O)Nc2ccccc2)cc1S(=O)(=O)N1CCCCC1 | -67.3 | -346.3 | -6.3 | 4.46* | 1.1 | 1.67 | -187.4
CN(CC(=O)Nc1ccc(F)c(F)c1F)C1CCCCC1 | -2.5 | 9.5 | 18.7 | 0.905 | 0.8 | 1.02 | ·
O=C(CSc1nnc(-c2ccco2)o1)c1ccc(F)c(F)c1 | 8.3 | 12.0 | 27.5 | 0.88 | 0.7 | 0.917 | ·
O=C(NCC1CCN(Cc2cccc(Cl)c2)CC1)Nc1ccccc1Cl | -58.3 | -172.9 | · | 2.73* | · | 1.58 | -117.5
O=C(N/N=C\c1ccc([N+](=O)[O-])o1)c1cncc(Br)c1 | 10.4 | 35.0 | · | 0.65 | · | 0.896 | ·
COc1ccc(NC(=S)NCCC(c2ccccc2)c2ccccc2)c(OC)c1 | -2.2 | -76.9 | -38.2 | 1.77 | 1.4 | 1.02 | ·
Cc1ccc(S(=O)(=O)Nc2ccc(O)c(Sc3ncn[nH]3)c2)cc1 | -3.8 | 49.9* | 1.2 | 0.501 | 1 | 1.04 | 65.1*
Nc1ccc(-c2nnn(CC(=O)N3CCCCC3)n2)cc1 | -12.3 | 0.8 | · | 0.992 | · | 1.12 | ·
Cc1cc2nc(C)n(CCCNC(=O)Nc3cccc4ccccc34)c2cc1C | -13.7 | -155.5 | -167.3 | 2.56* | 2.7* | 1.14 | -118.3
Cc1ccc(C)c(CN2CCC(CNC(=O)Nc3ccc(Cl)cc3)CC2)c1 | -34.2 | -171.5 | · | 2.71* | · | 1.34 | -122.8
COc1ccc([C@H]2CC(=O)c3c(O)cc(O)cc3O2)cc1O | -8.3 | 8.2 | · | 0.918 | · | 1.08 | ·
Cc1ccccc1-c1n[nH]c(=S)n1/N=C/C=C/c1ccco1 | -4.4 | 43.9* | · | 0.561 | · | 1.04 | 50.0*
COc1ccc(C(=O)NCCCNC(=O)c2ccco2)cc1OC | 12.1 | 1.3 | · | 0.987 | · | 0.879 | ·
CCOC(=O)c1sc(N=NC2=C(O)CC(C)(C)CC2=O)c(C(=O)OCC)c1C | -24.9 | -297.1 | -10.5 | 3.97* | 1.1 | 1.25 | -209.7
O=C(NCCCO)c1ccc2nc(-c3ccco3)c(-c3ccco3)nc2c1 | · | · | -25.2 | · | 1.3 | · | ·

Source: PubChem
